This note sets out measurements from ChEMBL document CHEMBL4411297, “Discovery, synthesis and anti-atherosclerotic activities of a novel selective sphingomyelin synthase 2 inhibitor” (Eur J Med Chem, 2019).

Each structure is given as a SMILES string.

Data set [1] in a line: Half life in C57BL/6J mouse at 100 mg/kg/day, ig by HPLC-MS/MS analysis. It counts as ADME, organism-based. To be noted: in vivo, po. The gist of the method: (§1)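 Male C57BL/6J mice, six to eight weeks old, about 20 g, fasted 12 h with free water. Given a single intragastric dose of 25, 50 or 100 mg/kg in 10% DMSO/30% PEG-100/0.9% NaCl. Blood taken retro-orbitally at 5 min to 8 h. Plasma protein-precipitated with methanol plus internal standard, then HPLC-MS/MS on a C18 column. Noncompartmental analysis, n = 6.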

In data set [2] the target is T1, Phosphatidylcholine:ceramide cholinephosphotransferase 1 (Homo sapiens, UniProt Q86VZ5).
T1 sequence (Q86VZ5 whole entry): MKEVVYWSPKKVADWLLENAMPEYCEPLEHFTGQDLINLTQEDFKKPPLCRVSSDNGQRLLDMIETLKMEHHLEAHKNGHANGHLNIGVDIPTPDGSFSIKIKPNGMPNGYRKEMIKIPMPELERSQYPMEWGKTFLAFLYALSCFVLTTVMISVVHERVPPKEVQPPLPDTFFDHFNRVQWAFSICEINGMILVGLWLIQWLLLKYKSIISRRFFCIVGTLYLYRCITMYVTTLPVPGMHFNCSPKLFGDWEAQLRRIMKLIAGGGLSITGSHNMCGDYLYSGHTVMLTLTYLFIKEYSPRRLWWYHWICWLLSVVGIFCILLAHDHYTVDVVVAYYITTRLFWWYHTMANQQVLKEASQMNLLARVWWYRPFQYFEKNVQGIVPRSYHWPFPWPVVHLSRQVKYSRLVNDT
Briefly: (§2) Inhibition of purified SMS1 (unknown origin) using C6-NBD-Ceramide and DMPC as substrates preincubated for 5 mins followed by substrate addition and measured after 30 mins by TLC or HPLC method. The gist of the method:
(§3)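 Purified SMS1 or SMS2 in DDM detergent buffer; inhibitor in DMSO pre-incubated 5 min at room temperature, then C6-NBD-ceramide and DMPC added, 30 min at 37 °C; ethanol quench, TLC or HPLC read-out. Activity expressed as percent of no-inhibitor vehicle; IC50 from ten (SMS1) or eight (SMS2) concentrations, mean ± SD, n = 3.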

The target of data set [3] is T2, Phosphatidylcholine:ceramide cholinephosphotransferase 1 (Homo sapiens) (UniProt Q86VZ5).
T2 sequence (whole entry): T1 sequence (Q86VZ5 whole entry)
The description is as §2. An outline of the steps: as §3

In data set [4] the test system is Mus musculus. Briefly: Anti-atherosclerotic activity in apoE knockout mouse fed with western-type diet assessed as reduction in lymphocyte count at 40 mg/kg/day, ig for 7 weeks by flow cytometric analysis relative to control. Format: functional. Set-up: scale not given: the % may be the effect or the level left. The gist of the method:
(§4)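 ApoE KO mice started at 8 weeks old on Western-type diet for 6 weeks. Then dosed by gavage daily with vehicle, 12.5 or 40 mg/kg for 7 weeks with the diet continued, 10 mice per group. Blood single-cell suspensions stained with antibodies in PBS and analysed by flow cytometry. Mean ± SD, n = 5.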
In general terms: A flow cytometer gives signals particle by particle.

A short description of data set [5]: Ratio of drug level in liver to plasma in C57BL/6J mouse at 100 mg/kg/day, ig qd for 7 days measured on day 7. It counts as ADME, organism-based. The conditions noted are these: po. An outline of the steps:
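C57BL/6J mice dosed intragastrically at 100 mg/kg once daily for 7 days; compound levels in liver and blood measured on day 7, n = 5.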

In data set [6] the target is T3, Phosphatidylcholine:ceramide cholinephosphotransferase 2 (Mus musculus) (UniProt Q9D4B1).
T3 sequence (whole entry): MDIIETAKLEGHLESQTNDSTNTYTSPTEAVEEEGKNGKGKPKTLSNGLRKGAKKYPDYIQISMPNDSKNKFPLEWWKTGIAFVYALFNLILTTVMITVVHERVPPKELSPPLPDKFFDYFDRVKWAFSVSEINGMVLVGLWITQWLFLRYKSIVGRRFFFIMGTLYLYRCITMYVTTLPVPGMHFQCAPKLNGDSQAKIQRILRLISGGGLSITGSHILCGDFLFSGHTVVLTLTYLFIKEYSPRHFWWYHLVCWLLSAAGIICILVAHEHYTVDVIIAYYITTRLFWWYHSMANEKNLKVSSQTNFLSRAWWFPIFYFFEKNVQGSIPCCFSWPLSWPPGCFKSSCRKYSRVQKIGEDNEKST
Put plainly: Inhibition of SMS2 in C57BL/6J mouse bone marrow derived macrophages after 17 hrs.

Data set [7] concerns Mus musculus. Briefly: Anti-atherosclerotic activity in apoE knockout mouse fed with western-type diet assessed as reduction in CD4+/CD8+ cell ratio at 12.5 mg/kg/day, ig for 7 weeks by flow cytometric analysis relative to control. Format: functional. Details: scale not given: the % may be the effect or the level left. An outline of the steps:
as §4

Data set [8] is described as follows: Apparent volume of distribution during terminal phase in C57BL/6J mouse at 50 mg/kg/day, ig by HPLC-MS/MS analysis. It counts as ADME, organism-based. To be noted: in vivo, po, read-out: Vz/F. An outline of the steps: as §1
For data set [9], the system named is Mus musculus. Briefly: Anti-atherosclerotic activity in apoE knockout mouse fed with western-type diet assessed as reduction in lesions in whole aorta at 12.5 mg/kg/day, ig for 7 weeks by oil-red O staining-based assay relative to control. Format: functional. Details: scale not given: the % may be the effect or the level left. An outline of the steps: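 ApoE KO mice fed Western-type diet, then given 12.5 or 40 mg/kg/day by gavage in 30% PEG-400/10% DMSO/0.9% NaCl for 7 weeks. Aortic root: H&E-stained 4 µm sections, mean lesion area from 6 sections per animal. Whole aorta: en face Oil Red O staining, percentage of area stained. Compared with vehicle, n = 10.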

The nature of data set [10]: Tmax in C57BL/6J mouse at 25 mg/kg/day, ig by HPLC-MS/MS analysis. It counts as ADME, organism-based. To be noted: in vivo, po. An outline of the steps:
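Male C57BL/6J mice (6–8 weeks, ~20 g), fasted 12 h, given a single intragastric dose of 25, 50 or 100 mg/kg in 10% DMSO/30% PEG/0.9% NaCl. Retro-orbital blood at 5 min to 8 h; plasma protein-precipitated with methanol plus internal standard, assayed by LC-MS/MS; noncompartmental analysis. Mean ± SD, n = 6.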

For the molecule `CCc1ccccc1COc1ccccc1C(=O)Nc1cccnc1`, the half-life in data set [1] was 2.51 h. In [2], this molecule returned an IC50 of 134 µM. Further, the inhibition result in data set [3] and in data set [6] was “Dose-dependent effect” throughout. Also, the Activity is 24% with Mus musculus [4], 34% in the data set with Mus musculus [7] and 32% with Mus musculus [9]. Further, the concentration ratio (Kp) at 168 h in data set [5] amounted to 5. Moreover, the Vd/F in data set [8] came out at 26.5 L. Also, the Tmax in data set [10] was 6.6 min.

As a reminder, the half-life is the time in which the quantity being followed falls by half. One may read the IC50 as the midpoint of a concentration-inhibition curve. Broadly, the Kp is tissue or fluid exposure divided by exposure in the circulation. The term Tmax denotes the time at which the peak concentration occurs.
